Legend:
[1] = system: HepG2 ARE-luciferase reporter cells; test: ARE-luciferase activity assay; type: cell-based; conditions: 48 h, 14: maximum at 1 μM
[2] = molecular target: recombinant KEAP1-Kelch domain (Homo sapiens, UniProt Q14145); test: biochemical; type: binding
[3] = system: NRF2 downstream targets, NQO1 and HO-1; test: NQO1 and HO-1 protein levels in HEK293T and HCA7 cell lines; type: cell-based; conditions: 48 h
How it was run: (§1)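 HEK293T, HCA7 and A549 cells were grown in DMEM with 10% FBS and pen/strep; BEAS-2B in LHC-9 with pen/strep; all at 37 °C, 10% CO₂. Cells were exposed to test compound for 48 h, lysed, run on 4–12% SDS-PAGE and transferred to nitrocellulose. Blocking was 5% skim milk for 1 h at RT. Probes were anti-KEAP1, CRBN, NQO1 or HO-1, with HRP anti-β-actin loading control and HRP secondaries. Blots represent 3 independent experiments.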

CRBN = CRBN (Homo sapiens, UniProt Q96SW2); test: CRBN levels by immunoblotting; type: cell-based; conditions: HEK293T, HCA7, BEAS-2B, and A549 cells, 48 h
Sequence of CRBN (Q96SW2 whole entry): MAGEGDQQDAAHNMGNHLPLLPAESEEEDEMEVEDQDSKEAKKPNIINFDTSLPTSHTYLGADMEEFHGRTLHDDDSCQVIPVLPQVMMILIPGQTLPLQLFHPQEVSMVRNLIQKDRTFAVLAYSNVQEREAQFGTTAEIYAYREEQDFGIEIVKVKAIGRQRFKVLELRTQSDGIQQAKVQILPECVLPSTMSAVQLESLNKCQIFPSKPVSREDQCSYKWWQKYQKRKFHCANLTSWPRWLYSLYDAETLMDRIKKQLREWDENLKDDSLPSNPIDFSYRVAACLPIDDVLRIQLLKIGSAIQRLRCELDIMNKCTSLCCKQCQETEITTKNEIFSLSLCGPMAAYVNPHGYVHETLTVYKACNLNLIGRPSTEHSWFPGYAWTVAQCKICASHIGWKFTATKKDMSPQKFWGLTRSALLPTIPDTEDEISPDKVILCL
How it was run: as §1

KEAP1 in HEK293T cells = KEAP1 in HEK293T cells (Homo sapiens, UniProt Q14145); test: KEAP1 degradation in HEK293T cells; type: cell-based
Sequence of KEAP1 in HEK293T cells (Q14145 whole entry): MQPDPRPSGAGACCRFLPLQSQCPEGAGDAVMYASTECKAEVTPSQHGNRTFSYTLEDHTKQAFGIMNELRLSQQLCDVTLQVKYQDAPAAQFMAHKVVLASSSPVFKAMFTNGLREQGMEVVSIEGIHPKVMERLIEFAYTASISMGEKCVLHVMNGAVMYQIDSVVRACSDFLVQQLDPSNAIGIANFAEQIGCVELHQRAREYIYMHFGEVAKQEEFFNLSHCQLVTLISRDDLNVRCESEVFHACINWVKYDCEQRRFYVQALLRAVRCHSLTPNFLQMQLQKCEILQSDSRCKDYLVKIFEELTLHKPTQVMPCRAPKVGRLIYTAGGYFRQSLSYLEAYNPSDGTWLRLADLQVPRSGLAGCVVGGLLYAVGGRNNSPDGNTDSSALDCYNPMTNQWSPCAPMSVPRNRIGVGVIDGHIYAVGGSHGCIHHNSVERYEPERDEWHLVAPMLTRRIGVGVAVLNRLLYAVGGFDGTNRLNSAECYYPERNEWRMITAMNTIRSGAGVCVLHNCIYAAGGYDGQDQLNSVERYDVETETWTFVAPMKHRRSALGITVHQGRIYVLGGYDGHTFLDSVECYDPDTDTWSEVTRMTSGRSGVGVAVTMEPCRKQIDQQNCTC

KEAP1 in HCA7 cells = KEAP1 in HCA7 cells (Homo sapiens, UniProt Q14145); test: KEAP1 degradation in HCA7 cells; type: cell-based; conditions: 48 h
Sequence of KEAP1 in HCA7 cells (Q14145 whole entry): as above
How it was run: as §1

KEAP1 in BEAS-2B cells = KEAP1 in BEAS-2B cells (Homo sapiens, UniProt Q14145); test: KEAP1 degradation in BEAS-2B cells; type: cell-based
Sequence of KEAP1 in BEAS-2B cells (Q14145 whole entry): as above

BEAS-2B cells proteome = test: Label-free quantitative MS proteomics in BEAS-2B cells; type: cell-based, human; conditions: 0.13 μM, 48 h, vs DMSO
How it was run: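 BEAS-2B cells received DMSO or 0.13 μM test compound for 48 h, then were lysed in 5% SDS/50 mM TEAB. 20 μg protein was processed on S-traps (chloroacetamide alkylation), digested with trypsin/Lys-C and cleaned on SDB stage tips. About 100 ng peptide ran on a 48 min C18 gradient, timsTOF DIA-PASEF. Library-free search against human UniProt, 1% precursor FDR, MaxLFQ quantitation. Hits: >1.5-fold versus DMSO, adjusted P <0.01.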

[4] = molecular target: KEAP1 (G333C mutation in the KEAP1-Kelch domain) in A549 cells (Homo sapiens, UniProt Q14145, G333C); test: KEAP1 degradation in A549 cells; type: cell-based; conditions: 48 h
Sequence of KEAP1 (G333C mutation in the KEAP1-Kelch domain) in A549 cells (Q14145 whole entry G333C, the tested form may be a part): as the sequence (Q14145 whole entry) above, with G333C counted along it
How it was run: as §1

BEAS-2B cells = test: Flow cytometric detection of cell viability after tBHP; type: cell-based, human; conditions: 50 μM tBHP
How it was run: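 BEAS-2B cells (LHC-9 with pen/strep) were seeded at 1.2 × 10⁴ cells/well overnight, pre-treated with test compound for 24 h, then given 50 μM tBHP for 24 h. Harvested cells were stained with 1 μg/mL propidium iodide. Gating used FSC-A/SSC-A to exclude debris and FSC-H/FSC-A to exclude doublets. Viability was % PI-negative cells. Three independent assays, single points each; mean and S.D.; unpaired t-test.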

[5] = system: NQO1, TALDO1, and GCLM mRNA in BEAS-2B cells; test: Quantitative RT-PCR of antioxidant genes in BEAS-2B cells; type: cell-based, human; conditions: 0.13 μM, 48 h
How it was run: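 BEAS-2B cells were treated with 0.13 μM test compound for 48 h. RNA was extracted, reverse transcribed (SuperScript IV) and quantified by SYBR Green qPCR. Expression was normalized to 18S by the delta-delta-Ct method. Three independent experiments, each in technical triplicate; mean and S.D.; unpaired t-test.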

[6] = system: NQO1 and GCLM in BEAS-2B cells; test: NQO1 and GCLM protein expression in BEAS-2B cells; type: cell-based, human; conditions: 48 h, all tested concentrations

Sequence of recombinant KEAP1-Kelch domain (Q14145 312-624): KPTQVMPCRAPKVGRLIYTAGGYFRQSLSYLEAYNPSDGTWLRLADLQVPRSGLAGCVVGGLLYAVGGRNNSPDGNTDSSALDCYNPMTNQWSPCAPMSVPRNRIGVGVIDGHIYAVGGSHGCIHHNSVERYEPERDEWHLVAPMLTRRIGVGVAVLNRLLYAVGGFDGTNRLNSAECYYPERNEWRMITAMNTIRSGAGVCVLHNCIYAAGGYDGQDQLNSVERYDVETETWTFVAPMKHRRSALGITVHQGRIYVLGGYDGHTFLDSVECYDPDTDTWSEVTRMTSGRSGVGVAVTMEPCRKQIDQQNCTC

Cc1ccc(C(CC(=O)O)c2cc(OCCCCCCCNc3cccc4c3C(=O)N(C3CCC(=O)NC3=O)C4=O)c3c(c2)nnn3C)cc1CN1C[C@@H](C)Oc2ccccc2S1(=O)=O (stereo partly drawn) [Compound 14, 3-(7-((7-((2-(2,6-Dioxopiperidin-3-yl)-1,3-dioxoisoindolin-4-yl)amino)heptyl)oxy)-1-methyl-1H-benzo[d][1,2,3]triazol-5-yl)-3-(4-methyl-3-(((R)-4-methyl-1,1-dioxido-3,4-dihydro-2H-benzo[b][1,4,5]oxathiazepin-2-yl)methyl)phenyl)propanoic acid]
induction of luciferase signal compared to the DMSO control group [1]: 3.5 fold | IC50 [2]: 46 nM | HO-1 protein expression [3]: upregulated | NQO1 protein expression [3]: upregulated | CRBN levels (CRBN): no change in CRBN levels | KEAP1 degradation / expression (KEAP1 in HEK293T cells; HEK293T cells, 48 h): robust degradation of KEAP1 | KEAP1 degradation at longer time points (KEAP1 in HEK293T cells; HEK293T cells, 48 h and 72 h, comparison of 8 and 14): degraded KEAP1 more efficiently at 48 and 72 h compared to 8 | hook effect observed at concentrations higher than (KEAP1 in HEK293T cells; HEK293T cells, dose titration 0.01–8 μM, 24 h): higher than 1 μM | Dmax at 1 µM (KEAP1 in HEK293T cells; HEK-293T, read-out: maximum degradation (Dmax)): 94% | KEAP1 degradation / expression (KEAP1 in HCA7 cells): robust degradation of KEAP1 | Dmax at 0.0625 µM (KEAP1 in BEAS-2B cells): 90% | ABHD4 abundance (proteomics) (BEAS-2B cells proteome): significantly upregulated | ZFP91 abundance (proteomics) (BEAS-2B cells proteome): Off-target degradation of ZFP91 | abundance of KEAP1 (proteomics) (BEAS-2B cells proteome): significantly reduced the abundance of KEAP1 | abundance of other Kelch domain proteins KBTBD4, KLHDC2, and KLHL11 (proteomics) (BEAS-2B cells proteome): not impacted | KEAP1 degradation [4]: did not degrade KEAP1 | rescue of cell viability from tBHP, comparison of 14 and 2 (BEAS-2B cells; between 500 and 16 nM): equal potent | rescue of cell viability from tBHP, comparison of 14 and 2 (BEAS-2B cells; concentrations lower than 16 nM): less effective | mRNA induction of GCLM [5]: 2 fold | mRNA induction of NQO1 [5]: 4 fold | mRNA induction of TALDO1 [5]: 2 fold | increased expression of NQO1 and GCLM, compared with KEAP1 inhibitor 2 [6]: equipotent

COc1cc(C(CC(=O)O)c2ccc(C)c(CN3C[C@@H](C)Oc4ccccc4S3(=O)=O)c2)cc2nnn(C)c12 (stereo partly drawn) [Compound 2, 3-(7-Methoxy-1-methyl-1H-benzo[d][1,2,3]triazol-5-yl)-3-(4-methyl-3-(((R)-4-methyl-1,1-dioxido-3,4-dihydro-2H-benzo[b][1,4,5]oxathiazepin-2-yl)methyl)phenyl)propanoic acid]
induction of luciferase signal compared to the DMSO control group [1]: 5- to 6 fold | ABHD4 abundance (proteomics) (BEAS-2B cells proteome): not upregulated | abundance of KEAP1 (proteomics) (BEAS-2B cells proteome): did not affect KEAP1 expression | rescue of cell viability from tBHP, comparison of 14 and 2 (BEAS-2B cells; between 500 and 16 nM): equal potent | mRNA induction of GCLM [5]: 2 fold | mRNA induction of NQO1 [5]: 4 fold | mRNA induction of TALDO1 [5]: 2 fold
